Assay results as given in ChEMBL document CHEMBL3259662 (ACS Med Chem Lett, 2014).
Converted amounts (≈) assume the structure as drawn. The source made the active and inactive calls. The rule behind the calls is not given here. Peptide text beside a SMILES is read from it. * marks the point of attachment. Boc = CC(C)(C)OC(=O)*; NHBn = c1ccc(CN*)cc1

Key:
Candida albicans = experiment: Antifungal activity against Candida albicans by CLSI method; type: functional, organism-based
Aspergillus fumigatus = experiment: Antifungal activity against Aspergillus fumigatus by CLSI method; type: functional, organism-based
Escherichia coli = experiment: Antibacterial activity against Escherichia coli ATCC 35218 after 16 to 20 hrs by CLSI method; type: functional, organism-based
Nakaseomyces glabratus = experiment: Antifungal activity against Candida glabrata by CLSI method; type: functional, organism-based
Pichia kudriavzevii = experiment: Antifungal activity against Candida krusei by CLSI method; type: functional, organism-based
Cryptococcus neoformans [1] = experiment: Antifungal activity against Cryptococcus neoformans ATCC 90113 after 70 to 74 hrs by CLSI method; type: functional, organism-based; conditions: for IC50 / MIC: Cryptococcus neoformans, ATCC 90113
How it was run: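 Growth inhibition of C. neoformans per the CLSI protocol. […] MIC is the lowest test concentration with no detectable growth. MFC is the lowest concentration killing 100% of the organism.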

Cryptococcus neoformans [2] = experiment: Antifungal activity against Cryptococcus neoformans ATCC 90113 at 20 ug/ml after 70 to 74 hrs by CLSI method; type: functional, organism-based
How it was run: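 C. neoformans screened per the CLSI protocol at the highest tested concentration of 20 μg/mL. Compounds showing no activity at this level were scored not active.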

SK-MEL = experiment: Cytotoxicity against human SK-MEL cells assessed as cell viability after 48 hrs by neutral red uptake assay; type: cell-based
How it was run: (§1)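 Neutral red uptake assay in human cancer lines SK-MEL, KB, BT-549 and SK-OV-3 and in noncancerous mammalian kidney cells VERO and LLC-PK1. The highest tested concentration was 10 μg/mL.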

KB = experiment: Cytotoxicity against human KB cells assessed as cell viability after 48 hrs by neutral red uptake assay; type: cell-based; how it was run: as §1
BT-549 = experiment: Cytotoxicity against human BT549 cells assessed as cell viability after 48 hrs by neutral red uptake assay; type: cell-based; conditions: bt-549, 48 h; how it was run: as §1
SK-OV-3 = experiment: Cytotoxicity against human SKOV3 cells assessed as cell viability after 48 hrs by neutral red uptake assay; type: cell-based; conditions: sk-ov-3, 48 h; how it was run: as §1
Vero = experiment: Cytotoxicity against African green monkey Vero cells assessed as cell viability after 48 hrs by neutral red uptake assay; type: cell-based; conditions: chlorocebus sabaeus; how it was run: as §1
LLC-PK1 = experiment: Cytotoxicity against pig LLC-PK1 cells assessed as cell viability after 48 hrs by neutral red uptake assay; type: cell-based, Sus scrofa; conditions: llc-pk1, 48 h; how it was run: as §1
[3] = Selectivity index, ratio of cytotoxicity for human SK-MEL cells to IC50 for Cryptococcus neoformans ATCC 90113; type: toxicity, cell-based; conditions: read-out: Selectivity Index
[4] = Selectivity index, ratio of cytotoxicity for human KB cells to IC50 for Cryptococcus neoformans ATCC 90113; type: toxicity, cell-based; conditions: read-out: Selectivity Index
[5] = Selectivity index, ratio of cytotoxicity for human BT549 cells to IC50 for Cryptococcus neoformans ATCC 90113; type: toxicity, cell-based, BT-549; conditions: read-out: Selectivity Index
[6] = Selectivity index, ratio of cytotoxicity for human SKOV3 cells to IC50 for Cryptococcus neoformans ATCC 90113; type: toxicity, cell-based, SK-OV-3; conditions: read-out: Selectivity Index
[7] = Selectivity index, ratio of cytotoxicity for African green monkey Vero cells to IC50 for Cryptococcus neoformans ATCC 90113; type: toxicity, cell-based; conditions: read-out: Selectivity Index
[8] = Selectivity index, ratio of cytotoxicity for pig LLC-PK1 cells to IC50 for Cryptococcus neoformans ATCC 90113; type: toxicity, cell-based; conditions: read-out: Selectivity Index
[9] = Retention time of the compound by reverse phase HPLC analysis; type: physicochemical
How it was run: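 Reverse-phase HPLC on a C-18 column (25 cm × 4.6 mm, 5 μM) at 1 mL/min over 40 min. The gradient ran 85−5% with A = 0.1% TFA in H2O and B = 0.1% TFA in CH3CN. Detection was at 220 nm.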

| SMILES | Activity (Candida albicans) | Activity (Aspergillus fumigatus) | Activity (Escherichia coli) | Activity (Nakaseomyces glabratus) | Activity (Pichia kudriavzevii) | IC50 (Cryptococcus neoformans [1]) [µg/mL] | Activity (Cryptococcus neoformans [2]) | Activity (SK-MEL) [µg/mL] | Activity (KB) [µg/mL] | Activity (BT-549) [µg/mL] | Activity (SK-OV-3) [µg/mL] | Activity (Vero) [µg/mL] | Activity (LLC-PK1) [µg/mL] | MFC100 (Cryptococcus neoformans [1]) [µg/mL] | MIC (Cryptococcus neoformans [1]) [µg/mL] | selectivity ratio [3] | selectivity ratio [4] | selectivity ratio [5] | selectivity ratio [6] | Retention_time [9] [min] | further results |
| --- | --- | --- | --- | --- | --- | --- | --- | --- | --- | --- | --- | --- | --- | --- | --- | --- | --- | --- | --- | --- | --- |
| COC(=O)[C@H](CCCNC(=N)N)NC(=O)[C@H](Cc1c[nH]c(-c2ccc(C)cc2)n1)NC(=O)[C@@H](N)CCCNC(=N)N | inactive | inactive | inactive | inactive | inactive | 19.7 (≈ 34.5 µM) | inactive | > 10 | > 10 | > 10 | > 10 | > 10 | > 10 |  |  |  |  |  |  |  |  |
| COC(=O)[C@H](CCCNC(=N)N)NC(=O)[C@H](Cc1c[nH]c(-c2ccccc2)n1)NC(=O)[C@@H](N)CCCNC(=N)N | inactive | inactive | inactive | inactive | inactive |  | inactive | > 10 | > 10 | > 10 | > 10 | > 10 | > 10 |  |  |  |  |  |  |  |  |
| COC(=O)[C@H](CCCNC(=N)N)NC(=O)[C@H](Cc1c[nH]c(-c2ccc(-c3ccccc3)cc2)n1)NC(=O)[C@H](CCCNC(=N)N)NC(=O)OC(C)(C)C | inactive | inactive | inactive | inactive | inactive | 0.8 (≈ 1.09 µM) |  | > 10 | > 10 | > 10 | > 10 | > 10 | > 10 | 1.25 (≈ 1.7 µM) | 1.25 (≈ 1.7 µM) | > 12.5 | > 12.5 | > 12.5 | > 12.5 | 18.64 | selectivity ratio [7]: > 12.5; selectivity ratio [8]: > 12.5 |
| COC(=O)[C@H](CCCNC(=N)N)NC(=O)[C@H](Cc1c[nH]cn1)NC(=O)[C@@H](N)CCCNC(=N)N (H-Arg-His-Arg-OMe) | inactive | inactive | inactive | inactive | inactive | 19 (≈ 39.5 µM) | inactive | > 10 | > 10 | > 10 | > 10 | > 10 | > 10 |  |  |  |  |  |  |  |  |
| COC(=O)[C@H](CCCNC(=N)N)NC(=O)[C@H](Cc1c[nH]cn1)NC(=O)[C@H](CCCNC(=N)N)NC(=O)OC(C)(C)C (Boc-Arg-His-Arg-OMe) | inactive | inactive | inactive | inactive | inactive |  | inactive | > 10 | > 10 | > 10 | > 10 | > 10 | > 10 |  |  |  |  |  |  | 10.75 |  |
| COC(=O)[C@H](CCCNC(=N)N)NC(=O)[C@H](Cc1c[nH]c(-c2ccc(OC)cc2)n1)NC(=O)[C@H](CCCNC(=N)N)NC(=O)OC(C)(C)C | inactive | inactive | inactive | inactive | inactive | 4.06 (≈ 5.9 µM) |  | > 10 | > 10 | > 10 | > 10 | > 10 | > 10 | 5 (≈ 7.27 µM) | 5 (≈ 7.27 µM) | > 2.5 | > 2.5 | > 2.5 | > 2.5 | 13.59 | selectivity ratio [7]: > 2.5; selectivity ratio [8]: > 2.5 |
| COc1ccc(-c2nc(C[C@H](NC(=O)[C@H](CCCNC(=N)N)NC(=O)OC(C)(C)C)C(=O)N[C@@H](CCCNC(=N)N)C(=O)NCc3ccccc3)c[nH]2)cc1 | inactive | inactive | inactive | inactive | inactive | 0.68 (≈ 0.891 µM) |  | > 10 | > 10 | > 10 | > 10 | > 10 | > 10 | 5 (≈ 6.55 µM) | 2.5 (≈ 3.28 µM) | > 14.7 | > 14.7 | > 14.7 | > 14.7 | 18.93 | selectivity ratio [7]: > 14.7; selectivity ratio [8]: > 14.7 |
| N=C(N)NCCC[C@H](NC(=O)[C@H](Cc1c[nH]cn1)NC(=O)[C@@H](N)CCCNC(=N)N)C(=O)NCc1ccccc1 (H-Arg-His-Arg-NHBn) | inactive | inactive | inactive | inactive | inactive |  | inactive | > 10 | > 10 | > 10 | > 10 | > 10 | > 10 |  |  |  |  |  |  |  |  |
| COC(=O)[C@H](CCCNC(=N)N)NC(=O)[C@H](Cc1c[nH]c(-c2ccccc2)n1)NC(=O)[C@H](CCCNC(=N)N)NC(=O)OC(C)(C)C | inactive | inactive | inactive | inactive | inactive | 10.4 (≈ 15.8 µM) | inactive | > 10 | > 10 | > 10 | > 10 | > 10 | > 10 |  |  |  |  |  |  | 11.89 |  |
| COC(=O)[C@H](CCCNC(=N)N)NC(=O)[C@H](Cc1c[nH]c(-c2ccc(C(C)(C)C)cc2)n1)NC(=O)[C@H](CCCNC(=N)N)NC(=O)OC(C)(C)C | inactive | inactive | inactive | inactive | inactive | 0.71 (≈ 0.995 µM) |  | > 10 | > 10 | > 10 | > 10 | > 10 | > 10 | 1.25 (≈ 1.75 µM) | 1.25 (≈ 1.75 µM) | > 14.1 | > 14.1 | > 14.1 | > 14.1 | 20.91 | selectivity ratio [7]: > 14.1; selectivity ratio [8]: > 14.1 |
